Experimental data reported in ChEMBL document CHEMBL2396608, “Thiazolylaminomannosides as potent antiadhesives of type 1 piliated Escherichia coli isolated from Crohn's disease patients” (J Med Chem, 2013).
Calls of active or inactive are those of the source. The rule behind the calls is not given here.

Legend:
Escherichia coli [1] = assay: Antiadhesive activity against type-1 piliated adherent-invasive Escherichia coli LF82 assessed as inhibition of guinea pig erythrocyte hemagglutination relative to heptylmannoside; assay type: functional
Summary of the method: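 LF82 grown statically overnight in LB at 37 °C and washed three times in ice-cold PBS. Twofold compound dilutions, starting at 1 mM, made in 20 mM HEPES pH 7.4, 150 mM NaCl. Added 25 μL bacteria, then 50 μL guinea pig erythrocytes at 5%. Overnight on ice before read-out.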

[2] = target: Type 1 fimbrin D-mannose specific adhesin (Escherichia coli K-12) (UniProt P08191); assay: Binding affinity to Escherichia coli FimH assessed as decrease in RNaseB binding after 1 hr by competitive ELISA
Chain of Type 1 fimbrin D-mannose specific adhesin (Escherichia coli K-12) (P08191 whole entry): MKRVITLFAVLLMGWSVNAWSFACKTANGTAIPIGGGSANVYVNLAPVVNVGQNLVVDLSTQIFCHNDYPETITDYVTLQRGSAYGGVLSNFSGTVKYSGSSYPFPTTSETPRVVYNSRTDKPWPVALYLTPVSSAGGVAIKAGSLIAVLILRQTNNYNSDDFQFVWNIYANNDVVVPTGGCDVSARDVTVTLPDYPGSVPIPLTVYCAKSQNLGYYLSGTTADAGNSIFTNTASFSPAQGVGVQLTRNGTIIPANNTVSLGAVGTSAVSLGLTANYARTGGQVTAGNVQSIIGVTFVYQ
Summary of the method: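 Wells coated with RNaseB in bicarbonate buffer pH 9.6, overnight at 4 °C. Blocked with 3% BSA in PBST, 2 h at 37 °C. Inhibitors in PBST plus FimH at 0.07 μM, 1 h at room temperature. Detection used rabbit anti-FimH (1:2500, 1 h), then HRP anti-rabbit (1:5000, 1 h), then TMB for 2–5 min in the dark, stopped with 1N H₂SO₄. Absorbance read at 450 nm.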

Escherichia coli [3] = assay: Antiadhesive activity against type-1 piliated adherent-invasive Escherichia coli LF82 assessed as inhibition of bacterial adhesion to colonic tissue isolated from FVB/N transgenic mouse expressing human CEACAM6 after 1 hr; assay type: functional, organism-based
Summary of the method: (§1)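 Colons from 10–12-week-old FVB/N CEABAC10 mice (human CEACAM6 transgenic; anesthetized, killed by cervical dislocation) split into four loops. Each loop was injected with 100 μL holding 2 × 10⁵ LF82 with or without inhibitor at 0.01, 0.1, 1 or 10 μmol, then held 1 h at 37 °C, 5% CO₂. Loops were opened, washed four times in PBS, homogenized and plated on LB agar with ampicillin 100 μg/mL and erythromycin 20 μg/mL. CFU normalized to untreated (100%); n = 5–8 mice, means SEM.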

Escherichia coli [4] = assay: Antiadhesive activity against type-1 piliated adherent-invasive Escherichia coli LF82 assessed as decrease in residual bacterial adhesion to colonic tissue isolated from FVB/N transgenic mouse expressing human CEACAM6 at 10 umol after 1 hr relative to control; assay type: functional; summary of the method: as §1
Escherichia coli [5] = assay: Antiadhesive activity against type-1 piliated adherent-invasive Escherichia coli LF82 assessed as residual bacterial adhesion to human T84 cells overexpressing CEACAM6 at 1000 uM incubated for 1 hr prior to infection measured after 3 hrs relative to control; assay type: functional
Summary of the method: (§2)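 T84 cells seeded at 1.5 × 10⁵ cells/well and grown 48 h at 37 °C under 5% CO₂. Washed monolayers pretreated 1 h with inhibitor at final 0.1, 1, 10 or 100 μM (α-D-mannose 100–50000 μM), then infected 3 h with LB-grown LF82 at MOI 10 with inhibitor present. Cells lysed in 1% Triton X-100; CFU counted on LB agar. Residual adhesion given as % of untreated (means SEM).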

Escherichia coli [6] = assay: Antiadhesive activity against type-1 piliated adherent-invasive Escherichia coli LF82 assessed as inhibition of bacterial adhesion to human T84 cells overexpressing CEACAM6 incubated for 1 hr prior to infection measured after 3 hrs; assay type: functional, organism-based; summary of the method: as §2
Escherichia coli [7] = assay: Ratio of compound activity to D-mannose activity for prevention of Escherichia coli LF82 adhesion to colonic tissue isolated from FVB/N transgenic mouse expressing human CEACAM6; assay type: functional
Escherichia coli [8] = assay: Antiadhesive activity against type-1 piliated adherent-invasive Escherichia coli LF82 assessed as decrease in residual bacterial adhesion to colonic tissue isolated from FVB/N transgenic mouse expressing human CEACAM6 at 0.1 umol after 1 hr relative to control; assay type: functional; summary of the method: as §1
Escherichia coli [9] = assay: Antiadhesive activity against type-1 piliated adherent-invasive Escherichia coli LF82 assessed as inhibition of bacterial adhesion to human T84 cells overexpressing CEACAM6 at 0.1 to 100 uM incubated for 1 hr prior to infection measured after 3 hrs relative to heptylmannoside; assay type: functional
Escherichia coli [10] = assay: Antiadhesive activity against type-1 piliated adherent-invasive Escherichia coli LF82 assessed as residual bacterial adhesion to human T84 cells overexpressing CEACAM6 at 0.1 uM incubated for 1 hr prior to infection measured after 3 hrs relative to control; assay type: functional; summary of the method: as §2
Escherichia coli [11] = assay: Antiadhesive activity against type-1 piliated adherent-invasive Escherichia coli LF82 assessed as residual bacterial adhesion to human T84 cells overexpressing CEACAM6 at 1 uM incubated for 1 hr prior to infection measured after 3 hrs relative to control; assay type: functional; summary of the method: as §2
Escherichia coli [12] = assay: Antiadhesive activity against type-1 piliated adherent-invasive Escherichia coli LF82 assessed as residual bacterial adhesion to human T84 cells overexpressing CEACAM6 at 10 uM incubated for 1 hr prior to infection measured after 3 hrs relative to control; assay type: functional; summary of the method: as §2
[13] = target: Type 1 fimbrin D-mannose specific adhesin (Escherichia coli K-12, UniProt P08191); assay: Binding affinity to Escherichia coli FimH assessed as dissociation constant by ITC analysis
Chain of Type 1 fimbrin D-mannose specific adhesin (P08191 whole entry): as above

Activity [2] | Structure (SMILES) | fold change (FC) (Escherichia coli [1]) | other results
Dose-dependent effect | O=C(c1ccccc1)c1cnc(N[C@H]2O[C@H](CO)[C@@H](O)[C@H](O)[C@@H]2O)s1 | 0.4 | 
 | OC[C@H]1O[C@H](O)[C@@H](O)[C@@H](O)[C@@H]1O |  | inhibition (Escherichia coli [3]): Dose-dependent effect; Activity (Escherichia coli [4]): 41%; Activity (Escherichia coli [5]): 51.6%; inhibition (Escherichia coli [6]): Dose-dependent effect
Dose-dependent effect | O=C(c1cccs1)c1cnc(N[C@H]2O[C@H](CO)[C@@H](O)[C@H](O)[C@@H]2O)s1 | 0.1 | 
Dose-dependent effect | O=C(c1cnc(N[C@H]2O[C@H](CO)[C@@H](O)[C@H](O)[C@@H]2O)s1)C(F)(F)F | 1.7 | 
Dose-dependent effect | O=C(c1ccc2ccccc2c1)c1cnc(N[C@H]2O[C@H](CO)[C@@H](O)[C@H](O)[C@@H]2O)s1 | 2.3 | 
Dose-dependent effect | N#Cc1ccc(C(=O)c2cnc(N[C@H]3O[C@H](CO)[C@@H](O)[C@H](O)[C@@H]3O)s2)cc1 | 0.7 | 
Dose-dependent effect | CC(C)(C)C(=O)c1cnc(N[C@H]2O[C@H](CO)[C@@H](O)[C@H](O)[C@@H]2O)s1 | 0.9 | 
Dose-dependent effect | Cc1ccc(C(=O)c2cnc(N[C@H]3O[C@H](CO)[C@@H](O)[C@H](O)[C@@H]3O)s2)cc1 | 0.4 | 
Dose-dependent effect | O=C(c1ccsc1)c1cnc(N[C@H]2O[C@H](CO)[C@@H](O)[C@H](O)[C@@H]2O)s1 | 0.3 | 
 | CCCCCCCO[C@H]1O[C@H](CO)[C@@H](O)[C@H](O)[C@@H]1O |  | Activity (Escherichia coli [12]): 52.4%; inhibition (Escherichia coli [6]): Dose-dependent effect; Kd [13]: 7 nM; Activity (Escherichia coli [11]): inactive
Dose-dependent effect | O=C(c1cnc(N[C@H]2O[C@H](CO)[C@@H](O)[C@H](O)[C@@H]2O)s1)C12CC3CC(CC(C3)C1)C2 | 0.3 | 
Dose-dependent effect | O=C(c1ccc([N+](=O)[O-])cc1)c1cnc(N[C@H]2O[C@H](CO)[C@@H](O)[C@H](O)[C@@H]2O)s1 | 0.7 | 

Structure (SMILES) | Activity [2] | fold change (FC) (Escherichia coli [1]) | other results
Cc1nc(-c2cnccn2)sc1C(=O)c1cnc(N[C@H]2O[C@H](CO)[C@@H](O)[C@H](O)[C@@H]2O)s1 | Dose-dependent effect | 0.2 | inhibition (Escherichia coli [3]): Dose-dependent effect; Ratio (Escherichia coli [7]): 10; Activity (Escherichia coli [8]): 65%; fold change (FC) (Escherichia coli [9]): 0.01; Activity (Escherichia coli [10]): 57.6%; inhibition (Escherichia coli [6]): Dose-dependent effect; Activity (Escherichia coli [11]): 14%
CC(=O)c1cnc(N[C@H]2O[C@H](CO)[C@@H](O)[C@H](O)[C@@H]2O)s1 | Dose-dependent effect | 1.4 | inhibition (Escherichia coli [6]): Dose-dependent effect
